This is an account of results in ChEMBL document CHEMBL4680093 (J Med Chem, 2016).

The nature of data set [1]: In-vivo inhibition of 11beta-HSD1 activity in C57BL/6 mouse epididymal fat assessed as reduction in cortisone to-cortisol conversion at 3 mg/kg, po measured after 2 hrs by ELISA. It is filed as functional. Particulars: C57BL/6, Epididymal fat pad. Put shortly:
(§1)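 Male C57BL/6 mice dosed orally once at 3, 10 or 30 mg/kg in sterile water containing 0.5% methylcellulose and 1% Tween80, then sacrificed at 2 or 6 h. Liver and epididymal fat pads incubated ex vivo in culture medium containing cortisone. Cortisol formed was measured by ELISA and reported as % inhibition versus vehicle.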
On the technique in general: In an ELISA, binding on a coated surface is turned into a signal by an enzyme label.

Data set [2] in a line: In-vivo inhibition of 11beta-HSD1 activity in C57BL/6 mouse liver assessed as reduction in cortisone to-cortisol conversion at 30 mg/kg, po measured after 6 hrs by ELISA. To be noted: C57BL/6, Liver. Format: functional. An outline of the steps:
as §1

Data set [3] is described as follows: Protein binding in human plasma. To be noted: read-out: PPB. Format: ADME, cell-free.
A short description of data set [4]: Drug level in mouse brain at 10 mg/kg, po measured after 2 hrs post dose. Format: ADME, organism-based. Particulars: in vivo. An outline of the steps:
(§2)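 C57BL/6 mice given a single oral 10 mg/kg dose in 0.5% methylcellulose plus 1% Tween80. Sacrifice at 2 h post-dose, with collection of brain, liver, adipose and plasma. Compound concentration expressed as nmol/g, along with tissue/plasma ratio.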

The nature of data set [5]: In-vivo inhibition of 11beta-HSD1 activity in C57BL/6 mouse epididymal fat assessed as reduction in cortisone to-cortisol conversion at 10 mg/kg, po measured after 2 hrs by ELISA. It is filed as functional. Particulars: C57BL/6, Epididymal fat pad. An outline of the steps:
as §1

The next data set addresses Cytochrome P450 2C9 (Homo sapiens, UniProt P11712). Kind of data set: Inhibition of CYP2C9 in pooled human liver microsomes using diclofenac as substrate in presence of NADPH incubated for 10 mins by LC-MS/MS analysis.
Data set [6] deals with T1, 11-beta-hydroxysteroid dehydrogenase 1 (Homo sapiens, UniProt P28845). The data set can be described thus: Inhibition of human 11beta-HSD1 expressed in microsomes. On the set-up: species or system Microsome. An outline of the steps:
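HEK293 cell lysates (microsomal fractions) overexpressing human or mouse 11β-HSD1 were incubated with cortisone, a range of inhibitor concentrations and an NADPH regenerating system in sodium phosphate buffer at 37°C for 1 h. Cortisol in the supernatant was quantified by ELISA. Percent inhibition was fitted to a sigmoidal dose-response curve to give IC50.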

The target in data set [7] is T2, 11-beta-hydroxysteroid dehydrogenase type 2 (Homo sapiens) (UniProt P80365).
T2 sequence (whole entry): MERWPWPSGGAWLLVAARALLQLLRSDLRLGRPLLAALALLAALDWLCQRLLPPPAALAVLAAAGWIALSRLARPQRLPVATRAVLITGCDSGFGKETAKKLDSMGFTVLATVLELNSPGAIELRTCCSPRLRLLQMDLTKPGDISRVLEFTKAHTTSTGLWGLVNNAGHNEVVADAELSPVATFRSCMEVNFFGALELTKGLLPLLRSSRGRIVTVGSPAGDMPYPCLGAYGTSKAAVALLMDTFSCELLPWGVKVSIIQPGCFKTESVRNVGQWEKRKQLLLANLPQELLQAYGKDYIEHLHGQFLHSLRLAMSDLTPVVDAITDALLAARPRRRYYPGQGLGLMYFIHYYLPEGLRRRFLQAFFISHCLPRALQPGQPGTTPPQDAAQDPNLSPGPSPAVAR
Kind of data set: Inhibition of human 11beta-HSD2 expressed in microsomes at 10 uM relative to control. Particulars: Microsome.

The nature of data set [8]: Clearance in mouse at 1 mg/kg, iv. To be noted: in vivo. Format: ADME, organism-based.
Data set [9] in a line: Half life in dog at 0.5 mg/kg, iv. Format: ADME, organism-based, Canis lupus familiaris. Particulars: in vivo.
Data set [10] in a line: AUC in dog at 0.5 mg/kg, iv. Format: ADME, organism-based, Canis lupus familiaris. On the set-up: dose 0.5 mg/kg. Particulars: in vivo.
Data set [11] can be described thus: Cmax in dog at 4 mg/kg, po. Particulars: in vivo. On the set-up: route oral, dose 4 mg/kg. Format: ADME, organism-based, Canis lupus familiaris.
Data set [12] can be described thus: Tmax in dog at 4 mg/kg, po. To be noted: in vivo. Format: ADME, organism-based, Canis lupus familiaris. Put shortly: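 Single-dose PK study. The iv dose was given in 10% hydroxypropyl-β-cyclodextrin and the oral dose in 0.5% methylcellulose/1% Tween80. Mouse and rat received 1 mg/kg iv and 5 mg/kg po. Dog received 0.5 mg/kg iv and 4 mg/kg po. CL, Vss, t1/2, AUC, Cmax, tmax and F were derived.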

A short description of data set [13]: Drug level in mouse plasma at 10 mg/kg, po measured after 2 hrs post dose. It is filed as ADME, organism-based. Particulars: in vivo. Put shortly: as §2
Data set [14] in a line: Toxicity in female dog during 4-week repeated once daily oral-dose toxicity study. Particulars: in vivo, time 4 weeks. On the set-up: species or system Canis lupus familiaris. An outline of the steps:
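Dogs of both sexes were dosed orally once daily for 4 weeks at 25, 100 and 400 mg/kg. Toxicity was assessed and the NOAEL determined.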

Data set [15] is described as follows: Reduction in HbA1c level in C57BL/6-Lep^ob (ob/ob) mouse at 20 mg/kg, po dosed once daily for 25 days relative to control. Format: functional. On the set-up: scale not given: the % may be the effect or the level left. Particulars: time 25 day. Put shortly: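 Eight-week-old male ob/ob mice were dosed orally once daily for 25 days with vehicle (sterile water, 0.5% methylcellulose, 1% Tween80), test compound 20 mg/kg, metformin 300 mg/kg, or the combination. Baseline postprandial glucose and HbA1c were checked from tail-vein blood. Changes in HbA1c and non-fasting blood glucose were expressed relative to the vehicle group.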

Data set [16] relates to Mus musculus. The data set can be described thus: Improvement in lipid profile in C57BL/6-Lep^ob (ob/ob) mouse assessed as total cholesterol level at 20 mg/kg, po dosed once daily for 25 days (reference value: 286.6 +/- 6.3 mg/dl). It is filed as functional. To be noted: time 25 day.
The test system of data set [17] is Mus musculus. The data set can be described thus: Improvement in lipid profile in C57BL/6-Lep^ob (ob/ob) mouse assessed as triglyceride level at 20 mg/kg, po dosed once daily for 25 days (reference value: 90.9 +/- 5.5 mg/dl). Format: functional. Particulars: time 25 day.
For data set [18], the target named is T1, 11-beta-hydroxysteroid dehydrogenase 1. The data set can be described thus: Inhibition of human 11beta-HSD1 expressed in HEK293 cells using cortisone by ELISA.

T1 sequence (P28845 whole entry): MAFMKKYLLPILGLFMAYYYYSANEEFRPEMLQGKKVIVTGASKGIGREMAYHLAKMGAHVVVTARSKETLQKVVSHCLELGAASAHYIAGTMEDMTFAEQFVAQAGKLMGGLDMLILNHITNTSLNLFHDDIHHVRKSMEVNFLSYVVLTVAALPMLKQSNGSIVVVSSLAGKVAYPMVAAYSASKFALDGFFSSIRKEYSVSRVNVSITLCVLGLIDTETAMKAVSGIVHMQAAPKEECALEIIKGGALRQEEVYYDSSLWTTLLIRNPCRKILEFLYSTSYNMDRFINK
Chain of Cytochrome P450 2C9 (P11712 whole entry): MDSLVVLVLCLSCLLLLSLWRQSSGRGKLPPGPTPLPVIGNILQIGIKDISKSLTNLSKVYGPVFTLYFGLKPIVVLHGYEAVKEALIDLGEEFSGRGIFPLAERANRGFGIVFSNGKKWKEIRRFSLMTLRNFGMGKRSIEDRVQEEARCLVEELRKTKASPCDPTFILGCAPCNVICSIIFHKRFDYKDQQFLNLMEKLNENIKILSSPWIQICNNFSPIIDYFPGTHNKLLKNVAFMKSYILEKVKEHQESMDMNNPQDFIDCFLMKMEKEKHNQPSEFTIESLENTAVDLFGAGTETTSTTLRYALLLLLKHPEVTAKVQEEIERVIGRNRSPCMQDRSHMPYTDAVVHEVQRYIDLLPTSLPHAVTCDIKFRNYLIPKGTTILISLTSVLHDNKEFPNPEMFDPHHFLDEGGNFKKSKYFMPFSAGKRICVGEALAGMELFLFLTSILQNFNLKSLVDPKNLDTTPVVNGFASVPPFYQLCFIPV

For orientation: inhibition in vivo means the change of the read-out against control, counted positive when it falls. One may read the IC50 as the concentration that inhibits the measured activity by half. One may read the inhibition as the relative decrease from the control value, in per cent. A word on the clearance: it is a measure of how efficiently the substance is removed, as volume per time. For orientation: half-life means the time needed for the level to fall by half in the phase considered. By AUC is commonly meant concentration integrated over time. Usually Cmax stands for the highest concentration seen after dosing. Usually Tmax stands for the time from dosing to the highest level. One may read the NOAEL as the highest dose or exposure tested at which no adverse effect was seen. Turning to `C[C@@H]1CN(c2ccc(S(C)(=O)=O)cc2F)CCN1c1nccc(C(=O)NC2C3CC4CC2CC(O)(C4)C3)n1` (some centres undefined), the inhibition in vivo at 3 mg/kg in data set [1] was determined as 86%. For the same compound, the inhibition in vivo at 30 mg/kg in [2] was determined as 92%. In data set [3], the fraction unbound was 0.01. The same compound came in with a Drug uptake in [4] of 0.41 nmol/g. Besides, in data set [5], the inhibition in vivo at 10 mg/kg worked out at 88%. The IC50 is more than 10000 nM on Cytochrome P450 2C9, 2.9 nM in data set [6] and 4.4 nM in data set [18]. Besides, the inhibition in data set [7] turned out to be 17%. In addition, the clearance in [8] was 7 mL/min/kg. Besides, the half-life in data set [9] was 4.7 h. Besides, in [10], the AUC worked out at 1470 ng·h/mL. In addition, in data set [11], the concentration peaked (Cmax) at 1120 ng/mL. Further, the Tmax in data set [12] was found to be 2.1 h. The Cp in data set [13] is recorded as 10.6 nmol/g. For the same compound, the NOAEL at 672 h in data set [14] is 400 mg/kg. Besides, the Activity in [15] was found to be 1.2%; in the data set with Mus musculus [16] it was 230.6 mg/dL; in the data set on Mus musculus [17] it was 83.4 mg/dL.
